Screens deposited in PubChem by several laboratories.
The entries come from a sample that favours hits as a whole.
Calb FLC: affects C. albicans growth with fluconazole; C. albicans CaCi-2 (fluconazole-resistant clinical isolate) + fluconazole, Alamar Blue growth, 48 h; growth inhibition, % (test concentration not listed); actives 0.57% (n = 300,000);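 active means growth inhibition above about 58% in most replicates, limit read from the data, passing the limit was not always enough; inconclusive means exactly half the replicates above a set limit; inactive means most replicates below a set limit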;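 further: all wells also contain fluconazole at 8 µg/ml as a sub-toxic cotreatment; 0% = median of DMSO wells and 100% = median of geldanamycin control wells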
NALP3 yeast inh: NALP3 inhibition in yeast | inhibition, % at 10 µM | Yeast reconstituted NLRP3/ASC/caspase-1, beta-gal luminescence, 24 h | actives 0.39% (n = 330,000);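 active means inhibition of 50% or more; inactive means inhibition below 50%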;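 further: plate controls were induced DMSO wells for no effect and uninduced yeast grown without galactose for full effect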
T cruzi repl: T. cruzi replication inhibition | actives 1.4% (n = 300,000) | T. cruzi beta-gal in NIH3T3, luminescence, 90 h | inhibition, % (no concentration beside the values);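 active means mean inhibition across valid replicates above about 55%, limit read from the data; inconclusive means mean below that limit but half or more replicates reach it; inactive means mean below it, under half of replicates reach it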;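 further: signal also drops with host cell toxicity which is not excluded here; 0% = plate median of DMSO wells and 100% = zero luminescence signal; higher percent means less beta-gal luminescence so fewer parasites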
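Read-out: Parasite load inhibition, % | Test system: Mouse NIH/3T3 fibroblasts infected with β-gal-expressing T. cruzi Tulahuen C4 | Amount: 5,000 cells/well | Medium: DMEM, 2% fetal bovine serum | Signal: GalScreen β-gal luminescence, detergent lysis, 60 min | Timing: 3 h attach, ≥90 h co-culture | Also added: Tulahuen C4 trypomastigotes, 5000/well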
PolyA inhibitor: blocks polyadenylation in yeast reporter cells. S. cerevisiae SKY197-pL101 polyadenylation reporter, beta-gal luminescence; efflux-impaired pdr1/pdr3 knockout yeast; score 100 = 6 SD above DMSO. activity score, % at 12 µM. actives 0.02% (n = 300,000);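 active means lowest replicate activity score at least 50, where 100 means six control SD above control mean; inconclusive means lowest score under 50 but half or more replicates reach 50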;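 further: yeast exposed to compound for 9 h at 30 °C; higher score means more reporter readthrough which indicates perturbed polyadenylation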
NALP1 yeast inh: inhibitors of NALP1 inflammasome in yeast; S. cerevisiae NALP1/ASC/caspase-1 growth, X-gal OD620, 72 h; inhibition, % at 10 µM; actives 0.61% (n = 280,000); in the data active means inhibition mostly above about 24%, no sharp cut-off; inactive means mostly below about 32%
Lmaj promast: Leishmania major promastigote growth inhibition; Leishmania major promastigotes, resazurin fluorescence viability; inhibition, % at 10 µM; actives 9% (n = 200,000); AID 1063; in the data active means inhibition above about 50%;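 further: promastigotes grown with compound for 44 hours at 28 °C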
Starred values were filed as active, the others as inactive; ? = inconclusive; . = no result shown.

SMILES	Calb FLC	NALP3 yeast inh	T cruzi repl	PolyA inhibitor	NALP1 yeast inh	Lmaj promast
Cc1nnc(SCc2cc(=O)[nH]c(Nc3nc(C)c4ccccc4n3)n2)s1	.	.	.	.	.	83.5*
C#CCOc1coc(COC(=O)c2ccccc2)cc1=O	28.4	12.8	-10.9	-9.0	9.0	.
CC(C)(C)N1C(=O)c2ccccc2NC(=O)N1Cc1ccc(Br)cc1	-20.3	43.2	11.1	7.1	16.1	99.2*
CN1CCN(c2ccc([N+](=O)[O-])cc2S(=O)(=O)N2CCOCC2)CC1	-2.0	5.1	5.5	4.1	3.3	-5.0
CC(C)CC(=O)Nc1ccc(F)c(Cl)c1	-2.9	14.2	-0.1	-17.2	1.8	60.2*
COc1ccc(-n2ncc3c(N4CCN(Cc5ccccc5)CC4)ncnc32)cc1	56.2	10.0	15.0	-4.1	1.0	67.3*
COCc1c(C(=O)NCCc2ccc(OC(F)F)cc2)oc2ccccc12	.	12.1	.	.	.	.
O=C(c1cnn2c(C(F)(F)F)cc(-c3ccccc3)nc12)N1CCCc2ccccc21	-3.6	2.0	-1.2	-2.1	4.3	0.4
O=c1cc(C(F)(F)F)nc(SC/C=C/c2ccccc2)[nH]1	-1.1	22.8	-15.0	-4.8	22.8	.
COc1ccc2nc(C)cc(N/N=C/c3ccc(F)cc3)c2c1	-15.9	30.0	60.8*	24.4	18.1	.
CCCN1C[C@H](CSC)C[C@@H]2c3cccc4[nH]cc(c34)C[C@H]21	-36.7	24.1	3.0	0.2	17.7	32.7
Cc1cccc(NC(=S)NCc2ccc3c(c2)cc(C)n3C)c1C	0.4	6.2	47.7	0.2	-45.5	38.2
COc1ccc(-n2ccnc2CN2CCCC(CO)(Cc3cccc(OC)c3)C2)cc1 (stereo unspecified)	-0.7	14.1	4.1	-5.0	14.1	36.7
O=C(Nc1ccc([N+](=O)[O-])cc1)Nc1ccc(N2CCOCC2)c2nonc12	-4.7	8.8	71.0*	-15.1	13.3	98.2*
CC(C)CCN1CCC(N)=NC1=O	.	.	.	.	-3.9	-4.5
COc1cc2c(cc1OC)C(c1cc3cccc(C)c3[nH]c1=O)N(C(=O)c1ccco1)CC2 (stereo unspecified)	-3.6	3.1	58.2*	-9.6	2.5	.
Cc1ccc(NC(=S)NCC(C)CSc2ccc(Cl)cc2)cc1 (stereo unspecified)	-13.6	40.6	34.4	-17.2	9.6	59.0*
Cc1ccc(-n2cccn2)c(CN2CCC(CO)(CCc3ccccc3)CC2)c1	1.9	.	16.2	6.4	11.2	4.0
CCOc1ccc(S(=O)(=O)N2CCOCC2)cc1NC(=O)CN1C(=O)NC2(CCCCC2)C1=O	.	3.1	.	.	.	.
Cc1c(C)n(CCCN(C)C)c2ncnc(Nc3ccc(F)cc3)c12	6.7	10.0	61.0*	-0.1	8.2	.
COc1ccc(/C=C2/C(=O)C(C)(C(C)C)CCC2C)cc1 (stereo unspecified)	-1.2	36.4	14.8	2.2	-4.7	.
COCCN(C(=O)CSCC(=O)Nc1cccc(C)c1)c1c(N)n(Cc2ccccc2)c(=O)[nH]c1=O	-5.3	12.4	-6.9	-5.3	.	.
CC(C)(CNS(=O)(=O)c1ccc(Cl)cc1)N1CCCCC1	-2.8	17.8	14.5	-18.9	16.2	81.3*
CCCCOc1ccc(CSCCN=C(N)N)cc1	-4.1	37.2	31.7	-25.3	14.7	97.3*
COc1ccc(O)c(/C=C2/SC(=S)N(Cc3ccccc3)C2=O)c1	-2.9	25.4	-5.9	-9.8	10.1	.
SMILES	Calb FLC	NALP3 yeast inh	T cruzi repl	PolyA inhibitor	NALP1 yeast inh	Lmaj promast
Cc1ccccc1S(=O)(=O)Cc1ccc(C(=O)N2CCN(C3CCCCC3)CC2)o1	4.1	18.9	48.6	-12.1	10.7	34.3
COc1cccc(C(C(=O)NC2CCCC2)N(C(=O)c2ccco2)c2ccc(NC(C)=O)cc2)c1OC (stereo unspecified)	-25.8	16.1	6.3	14.4	3.7	.
CCc1ccccc1NC(=S)NC1CC2CCC(C1)N2Cc1ccco1 (stereo unspecified)	-12.8	24.2	-17.9	17.4	9.3	71.3*
COc1cccc(/C=N/N2CCN(c3ccncc3S(=O)(=O)N3CCCCC3)CC2)c1	1.3	-0.7	65.7*	-2.1	32.2	98.9*
CCCCNC(=O)NS(=O)(=O)c1ccc(C(=O)OC(C)C)o1	3.4	9.6	-1.9	10.1	-4.4	-4.5
CCOc1ccc(S(=O)(=O)n2ccc(C)n2)cc1	26.7	25.2	-6.9	13.1	6.8	.
O=C(CC1Sc2ncnn2C1=O)Nc1ccccc1 (stereo unspecified)	-6.4	9.0	16.1	4.7	14.7	99.8*
